Results from ChEMBL document CHEMBL3826882, “Discovery of 1-((2R,4aR,6R,7R,7aR)-2-Isopropoxy-2-oxidodihydro-4H,6H-spiro[furo[3,2-d][1,3,2]dioxaphosphinine-7,2'-oxetan]-6-yl)pyrimidine-2,4(1H,3H)-dione (JNJ-54257099), a 3'-5'-Cyclic Phosphate Ester Prodrug of 2'-Deoxy-2'-Spirooxetane Uridine Triphosphate Useful for HCV Inhibition” (J Med Chem, 2016).

Legend:
Hepatocyte [1] = test: Prodrug conversion in mouse primary hepatocytes assessed as 2'-deoxy-2'-spirooxetane uridine triphosphate level per million cells at 2 uM after 4 hrs using radiolabelled compound by LC-MS/MS analysis; assay type: ADME, cell-based
How it was run: (§1)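 Study A: fresh primary hepatocyte cultures from mouse, rat, dog and human incubated with tritiated prodrug at 2 or 62.5 µM for 4 or 24 h. Triphosphate in cell lysates reported as pmol/million hepatocytes. Duplicate or single measurements.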

Hepatocyte [2] = test: Prodrug conversion in rat primary hepatocytes assessed as 2'-deoxy-2'-spirooxetane uridine triphosphate level per million cells at 2 uM after 4 hrs using radiolabelled compound by LC-MS/MS analysis; assay type: ADME, cell-based; how it was run: as §1
[3] = Prodrug conversion in dog primary hepatocytes assessed as 2'-deoxy-2'-spirooxetane uridine triphosphate level per million cells at 62.5 uM after 4 hrs using radiolabelled compound by LC-MS/MS analysis; assay type: ADME, cell-based, Canis lupus familiaris, Hepatocyte; how it was run: as §1
Hepatocyte [4] = test: Prodrug conversion in human primary hepatocytes assessed as 2'-deoxy-2'-spirooxetane uridine triphosphate level per million cells at 2 uM after 4 hrs using radiolabelled compound by LC-MS/MS analysis; assay type: ADME, cell-based; how it was run: as §1
Hepatocyte [5] = test: Stability in human primary hepatocyte supernatant assessed as parent compound level at 2 uM after 4 to 24 hrs using radiolabeled compound by HPLC analysis; assay type: ADME, cell-based; conditions: hepatocytes
Hepatocyte [6] = test: Drug metabolism in rat primary hepatocyte supernatant assessed as 1-((4R,5R,7R,8R)-8-hydroxy-7-(hydroxymethyl)-1,6-dioxaspiro[3.4]octan-5-yl)pyrimidine-2,4(1H,3H)-dione formation at 2 to 62.5 uM after 4 to 24 hrs using radiolabeled compound by HPLC analysis; assay type: ADME, cell-based; conditions: hepatocytes
How it was run: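 Fresh primary hepatocyte cultures incubated with tritiated prodrug (5'-[3H]) at 2 and 62.5 µM for 4 and 24 h. Supernatants taken after protein precipitation and profiled by HPLC with radioactivity detection. Cell lysates profiled for metabolites by radio-LC. Cyclic monophosphate also measured by LC/MS/MS.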

Hepatitis C virus [7] = test: Antiviral activity against HCV genotype 1a infected in homozygous cDNA-uPA chimeric SCID mouse bearing humanized hepatocytes assessed as change in HCV RNA level in serum at 100 mg/kg, po bid administered through gavage for 7 days by RT-PCR method; assay type: functional, Hepacivirus hominis, subtype 1a, Hepatocyte
How it was run: (§2)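 Male chimeric SCID cDNA-uPA+/+ mice with human hepatocyte liver (≥70% replacement by blood human albumin) and serum HCV RNA >1.0×10^6 copies/mL the week before dosing. Oral gavage for 7 days in 20% HP-β-CD, 50-200 mg/kg QD or BID. Serum sampled pre-dose on days 1, 2, 3, 5 and 7. Real-time PCR; mean change in log10 copies/mL, day 7 vs day 1 pre-dose.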

Hepatitis C virus [8] = test: Antiviral activity against HCV genotype 3a infected in homozygous cDNA-uPA chimeric SCID mouse bearing humanized hepatocytes assessed as change in HCV RNA level in serum at 100 mg/kg, po bid administered through gavage for 7 days by RT-PCR method; assay type: functional, Hepacivirus hominis, Hepatocyte; how it was run: as §2
Hepatitis C virus [9] = test: Antiviral activity against HCV genotype 3a infected in homozygous cDNA-uPA chimeric SCID mouse bearing humanized hepatocytes assessed as reduction in HCV RNA level in serum administered through oral gavage twice daily daily for 7 days by RT-PCR method; assay type: functional, organism-based; conditions: Hepacivirus hominis, Hepatocyte; how it was run: as §2
Cytochrome P450 3A4 = Cytochrome P450 3A4 (Homo sapiens, UniProt P08684); test: Drug metabolism in baculovirus infected insect cell microsomes expressing human CYP3A4 assessed as CYP3A4-mediated intrinsic clearance per pmol CYP3A4 at 22.7 uM; assay type: ADME; conditions: recombinant enzyme
Sequence of Cytochrome P450 3A4 (P08684 whole entry): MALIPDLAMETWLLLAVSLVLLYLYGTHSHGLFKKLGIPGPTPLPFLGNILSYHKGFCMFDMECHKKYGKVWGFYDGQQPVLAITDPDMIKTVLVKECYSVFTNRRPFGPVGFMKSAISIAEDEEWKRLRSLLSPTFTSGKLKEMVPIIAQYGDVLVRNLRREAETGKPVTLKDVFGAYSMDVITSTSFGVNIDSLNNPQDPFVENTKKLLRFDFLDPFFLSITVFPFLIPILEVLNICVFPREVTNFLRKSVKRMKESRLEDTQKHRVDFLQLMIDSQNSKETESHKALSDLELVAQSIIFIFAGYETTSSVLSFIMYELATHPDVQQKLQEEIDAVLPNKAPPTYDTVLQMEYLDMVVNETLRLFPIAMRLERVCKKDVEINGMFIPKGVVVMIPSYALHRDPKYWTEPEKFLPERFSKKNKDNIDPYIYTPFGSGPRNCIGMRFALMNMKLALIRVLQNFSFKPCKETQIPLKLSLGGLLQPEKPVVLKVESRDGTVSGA
How it was run: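 Incubation at 22.7 µM with human CYP3A4 supersomes. Intrinsic clearance (µL/min.pmol P450) and half-life (min) were determined.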

Hepatocyte [10] = test: Prodrug conversion in mouse cryopreserved hepatocytes assessed as 2'-deoxy-2'-spirooxetane uridine triphosphate level per million cells at 10 uM after 2 hrs by LC-MS/MS analysis; assay type: ADME, cell-based
How it was run: (§3)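 Plated cryopreserved hepatocytes (study B) incubated with 10 µM unlabeled prodrug for 2, 8 or 24 h. Triphosphate measured in cell lysates and expressed as pmol/million hepatocytes. Quantification limit 2 ng/10^6 cells.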

Hepatocyte [11] = test: Prodrug conversion in mouse cryopreserved hepatocytes assessed as 2'-deoxy-2'-spirooxetane uridine triphosphate level per million cells at 10 uM after 24 hrs by LC-MS/MS analysis; assay type: ADME, cell-based; how it was run: as §3
[12] = Prodrug conversion in dog cryopreserved hepatocytes assessed as 2'-deoxy-2'-spirooxetane uridine triphosphate level per million cells at 10 uM after 2 hrs by LC-MS/MS analysis; assay type: ADME, cell-based, Canis lupus familiaris, Hepatocyte; how it was run: as §3
[13] = Prodrug conversion in dog cryopreserved hepatocytes assessed as 2'-deoxy-2'-spirooxetane uridine triphosphate level per million cells at 10 uM after 24 hrs by LC-MS/MS analysis; assay type: ADME, cell-based, Canis lupus familiaris, Hepatocyte; how it was run: as §3
Hepatocyte [14] = test: Prodrug conversion in human primary hepatocytes assessed as 2'-deoxy-2'-spirooxetane uridine triphosphate formation measured at 8 hrs by LC-MS/MS analysis; assay type: ADME, cell-based
How it was run: (§4)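 Hepatocyte primary cultures followed over time for triphosphate formation in cell lysates: rat and mouse up to 24 h, human up to 96 h.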

Hepatocyte [15] = test: Prodrug conversion in human primary hepatocytes assessed as 2'-deoxy-2'-spirooxetane uridine triphosphate formation measured at 48 to 96 hrs by LC-MS/MS analysis; assay type: ADME, cell-based; how it was run: as §4
Hepatocyte [16] = test: Drug level in human hepatocytes treated with JNJ-54257099 in presence of CYP2C8 and CYP2C9 inhibitor montelukast by LC-MS/MS analysis; assay type: ADME, cell-based
Hepatocyte [17] = test: Prodrug conversion in human hepatocytes assessed as 2'-deoxy-2'-spirooxetane uridine triphosphate formation in presence of pan-PDE inhibitor ibudilast by LC-MS/MS analysis; assay type: ADME, cell-based
Hepatocyte [18] = test: Drug metabolism in human hepatocytes assessed as ((4R,5R,7R,8R)-5-(2,4-dioxo-3,4-dihydropyrimidin-1(2H)-yl)-8-hydroxy-1,6-dioxaspiro[3.4]octan-7-yl)methyl dihydrogen phosphate formation in presence of CYP2C8 and CYP2C9 inhibitor montelukast by LC-MS/MS analysis; assay type: ADME, cell-based
Plasma [19] = test: Tlast in mouse plasma at 50 mg/kg, po; assay type: ADME, organism-based; conditions: in vivo
How it was run: (§5)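 Single oral dose of 50 mg/kg formulated in 20% HP-β-cyclodextrin. Prodrug and its triphosphate were measured in plasma and liver (ng/mL or ng/g) over time, and Cmax, tmax, AUC, tlast and t1/2 were derived. For some analytes, data from two independent studies are reported.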

[20] = Half life in mouse plasma at 50 mg/kg, po; assay type: ADME, organism-based
How it was run: (§6)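 Single oral dose of 50 mg/kg in 20% HP-β-cyclodextrin. Prodrug and triphosphate measured in plasma and liver over time (tlast 6–30 h). Half-life, Cmax, tmax and AUC0-last derived; liver/plasma ratio taken from AUC0-last. Prodrug data pooled from two independent studies.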

Liver [21] = test: Half life in mouse liver assessed as 2'-deoxy-2'-spirooxetane uridine triphosphate at 50 mg/kg, po; assay type: ADME, organism-based; conditions: in vivo; how it was run: as §6
[22] = Half life in rat plasma at 50 mg/kg, po; assay type: ADME, organism-based; how it was run: as §6
Liver [23] = test: Tlast in rat liver assessed as 2'-deoxy-2'-spirooxetane uridine triphosphate at 50 mg/kg, po; assay type: ADME, organism-based; conditions: in vivo; how it was run: as §5
[24] = AUC (0 to last) in dog plasma at 50 mg/kg, po; assay type: ADME, organism-based, Canis lupus familiaris; parameters: dose 50 mg/kg, route oral, time 0 - last
How it was run: (§7)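 Oral dose 50 mg/kg, formulated in 20% HP-β-cyclodextrin. Prodrug and triphosphate were measured in plasma and liver (ng/mL or ng/g). Parameters derived were Cmax, tmax, AUC0-last, AUC0-inf and t1/2. Some prodrug data come from two independent studies.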

Plasma [25] = test: Tlast in dog plasma at 50 mg/kg, po; assay type: ADME, organism-based, Canis lupus familiaris; conditions: in vivo; how it was run: as §5
Liver [26] = test: AUC (0 to last) in dog liver at 50 mg/kg, po; assay type: ADME, organism-based, Canis lupus familiaris; conditions: in vivo; how it was run: as §7
Liver [27] = test: Cmax in dog liver assessed as 2'-deoxy-2'-spirooxetane uridine triphosphate at 50 mg/kg, po; assay type: ADME, organism-based, Canis lupus familiaris; parameters: dose 50 mg/kg, route oral; conditions: in vivo

## [3H]C1O[P@](=O)(OC(C)C)O[C@@H]2[C@@H]1O[C@@H](n1ccc(=O)[nH]c1=O)[C@@]21CCO1 (stereo partly drawn)
Hepatocyte [1]
  Drug metabolism: 0.063 pmol
Hepatocyte [2]
  Drug metabolism: 0.085 pmol
[3]
  Drug metabolism: 0.035 pmol
Hepatocyte [4]
  Drug metabolism: 0.023 pmol
Hepatocyte [5]
  Stability: Stable
Hepatocyte [6]
  Drug metabolism: metabolite_detected

## CC(C)O[P@@]1(=O)OC[C@H]2O[C@@H](n3ccc(=O)[nH]c3=O)[C@@]3(CCO3)[C@@H]2O1
Hepatitis C virus [7]
  Activity: -1.17
Hepatitis C virus [8]
  Activity: -1.08
Hepatitis C virus [9]
  Activity: Dose-dependent effect
Cytochrome P450 3A4
  CL: 0.058 µL/min
Hepatocyte [10]
  Drug metabolism: 0.538 pmol
Hepatocyte [11]
  Drug metabolism: 0.519 pmol
[12]
  Drug metabolism: < 2 ng
[13]
  Drug metabolism: < 2 ng
Hepatocyte [14]
  Drug metabolism: metabolite_detected
Hepatocyte [15]
  Drug metabolism: metabolite_detected
Hepatocyte [16]
  Drug uptake: Active
Hepatocyte [17]
  Drug metabolism: metabolite_notdetected
Hepatocyte [18]
  Drug metabolism: metabolite_detected
Plasma [19]
  Tlast: 24 h
[20]
  half-life: 4.4 h
Liver [21]
  t1/2: 3.9 h
[22]
  half-life: 4.8 h
Liver [23]
  Tlast: 30 h
[24]
  AUC(0-t): 25600 ng·h/mL
Plasma [25]
  Tlast: 24 h
Liver [26]
  AUClast: 35596 ng·h/g
Liver [27]
  Cmax: 46600 ng/g
